{
  "source": "ChEMBL document CHEMBL5661986",
  "about": "“Discovery of the SMYD3 Inhibitor BAY-6035 Using Thermal Shift Assay (TSA)-Based High-Throughput Screening” (SLAS Discov, 2021)",
  "key": {"[1]": {"assay": "Lipophilicity, log D of the compound at pH 7.5", "format": "physicochemical", "conditions": "buffer"}, "[2]": {"target": "T1, Histone-lysine N-methyltransferase SMYD3 (Homo sapiens) (UniProt Q9H7B4)", "T1 sequence (whole entry)": "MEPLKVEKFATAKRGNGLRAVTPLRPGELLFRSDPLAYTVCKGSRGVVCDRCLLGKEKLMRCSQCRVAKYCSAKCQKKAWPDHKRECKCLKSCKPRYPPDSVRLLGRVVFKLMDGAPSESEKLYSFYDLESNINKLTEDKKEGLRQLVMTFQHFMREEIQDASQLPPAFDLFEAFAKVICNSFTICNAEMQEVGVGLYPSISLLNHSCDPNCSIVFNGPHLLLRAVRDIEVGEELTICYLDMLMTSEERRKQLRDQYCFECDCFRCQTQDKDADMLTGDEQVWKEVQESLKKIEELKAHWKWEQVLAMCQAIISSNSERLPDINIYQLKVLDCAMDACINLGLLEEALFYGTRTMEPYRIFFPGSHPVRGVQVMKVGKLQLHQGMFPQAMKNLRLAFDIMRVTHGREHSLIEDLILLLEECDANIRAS", "assay": "Binding affinity to recombinant human SMYD3 expressed in Escherichia coli assessed as change in enthalpy at 0.3 mM by isothermal titration calorimetry", "in_short": "(§1)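 Syringe held compound at 0.3 mM in 20 mM HEPES pH 7.4, 150 mM NaCl, 0.005% Tween 20, 2.5% DMSO; eight 4 µL injections at 180 s intervals into SMYD3.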"}, "[3]": {"tested_on": "Histone-lysine N-methyltransferase SMYD3 (Homo sapiens), Q9H7B4 [UNDEFINED MUTATION]", "assay": "(§2) Inhibition of SMYD3 catalytic inactive mutant co-expressed with HA-tagged MAP3K2 transfected in human HeLa cells assessed as reduction of MAP3K2-K260me3 level incubated for 20 hrs by Western blotting analysis", "format": "cell-based", "in_short": "(§3)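 After 4 h, compound or DMSO for 20 h. Lysates immunoblotted for MAP3K2-K260me3 (in-house antibody), HA, SMYD3 and MAP3K2 with infrared secondaries. K260me3 signal normalized to HA; three technical replicates, mean ± SEM, nonlinear fit.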"}, "[4]": {"target": "Histone-lysine N-methyltransferase SMYD3 (Homo sapiens, UniProt Q9H7B4)", "assay": "as §2", "format": "cell-based", "in_short": "as §3"}, "[5]": {"target": "Protein arginine N-methyltransferase 8 (Homo sapiens) (UniProt Q9NR22)", "assay": "Inhibition of PRMT8 (unknown origin)"}, "[6]": {"target": "Protein arginine N-methyltransferase 9 (Homo sapiens) (UniProt Q6P2P2)", "assay": "Inhibition of PRMT9 (unknown origin)"}, "[7]": {"target": "T1, Histone-lysine N-methyltransferase SMYD3 (Homo sapiens)", "assay": "Binding affinity to biotinylated SMYD3 (unknown origin) assessed as association rate constant (Kon) using S-adenosyl-l-methionine as substrate by surface plasmon resonance analysis", "in_short": "(§4)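 Biotinylated SMYD3 (aa 1–428) captured (~4700 RU) on streptavidin chip, empty reference flow cell; 25 °C; running buffer 20 mM HEPES pH 7.4, 150 mM NaCl, 3 mM EDTA, 0.05% Tween-20, 2% DMSO, plus 50 µM SAM. Single-cycle kinetics, five concentrations 25–2000 nM, 60 s contact, 300 s dissociation, 30 µL/min; triplicate.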"}, "[8]": {"target": "Histone-lysine N-methyltransferase, H3 lysine-79 specific (Homo sapiens) (UniProt Q8TEK3)", "sequence (Q8TEK3 whole entry, looked up)": "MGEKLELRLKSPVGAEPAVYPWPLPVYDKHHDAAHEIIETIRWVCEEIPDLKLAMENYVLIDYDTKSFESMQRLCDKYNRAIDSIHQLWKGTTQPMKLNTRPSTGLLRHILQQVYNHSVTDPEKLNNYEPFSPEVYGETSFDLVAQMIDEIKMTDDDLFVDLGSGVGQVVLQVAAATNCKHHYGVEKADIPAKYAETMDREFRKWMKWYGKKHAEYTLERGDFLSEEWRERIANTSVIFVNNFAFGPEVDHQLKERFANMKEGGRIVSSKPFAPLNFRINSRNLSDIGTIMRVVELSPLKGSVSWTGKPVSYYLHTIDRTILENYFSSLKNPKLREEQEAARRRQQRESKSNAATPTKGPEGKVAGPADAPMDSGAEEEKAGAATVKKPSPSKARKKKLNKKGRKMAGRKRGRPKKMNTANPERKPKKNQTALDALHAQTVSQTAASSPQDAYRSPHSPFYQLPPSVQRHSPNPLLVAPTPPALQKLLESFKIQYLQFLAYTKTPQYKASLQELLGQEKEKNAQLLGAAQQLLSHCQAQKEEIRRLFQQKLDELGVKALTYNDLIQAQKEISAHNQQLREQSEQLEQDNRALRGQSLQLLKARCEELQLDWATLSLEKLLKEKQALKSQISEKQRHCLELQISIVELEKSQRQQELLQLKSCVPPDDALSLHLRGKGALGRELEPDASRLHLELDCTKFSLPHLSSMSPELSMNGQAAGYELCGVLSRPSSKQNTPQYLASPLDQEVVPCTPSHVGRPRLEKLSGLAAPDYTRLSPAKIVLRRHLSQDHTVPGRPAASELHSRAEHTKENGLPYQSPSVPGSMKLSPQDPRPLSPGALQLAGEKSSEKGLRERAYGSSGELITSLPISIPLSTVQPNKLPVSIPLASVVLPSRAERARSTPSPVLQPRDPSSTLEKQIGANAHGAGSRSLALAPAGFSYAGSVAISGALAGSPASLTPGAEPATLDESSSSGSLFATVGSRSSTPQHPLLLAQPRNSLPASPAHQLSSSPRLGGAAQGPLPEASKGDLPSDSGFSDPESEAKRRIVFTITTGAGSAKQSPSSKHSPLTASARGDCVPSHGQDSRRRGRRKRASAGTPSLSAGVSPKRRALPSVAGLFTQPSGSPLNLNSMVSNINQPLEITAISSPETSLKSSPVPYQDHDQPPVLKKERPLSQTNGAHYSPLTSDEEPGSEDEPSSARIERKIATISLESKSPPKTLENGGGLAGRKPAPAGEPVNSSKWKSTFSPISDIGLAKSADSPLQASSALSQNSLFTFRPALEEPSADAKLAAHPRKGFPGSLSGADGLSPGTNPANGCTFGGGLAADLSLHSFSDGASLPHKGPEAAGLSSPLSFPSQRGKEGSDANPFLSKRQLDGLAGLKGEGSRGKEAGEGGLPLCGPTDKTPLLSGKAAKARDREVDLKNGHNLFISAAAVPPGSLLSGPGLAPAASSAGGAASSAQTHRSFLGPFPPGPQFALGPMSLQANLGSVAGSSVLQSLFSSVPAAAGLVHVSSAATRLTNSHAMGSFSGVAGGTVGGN", "assay": "Inhibition of DOT1L (unknown origin)"}, "[9]": {"target": "Mitogen-activated protein kinase 7 (Homo sapiens, UniProt Q13164)", "assay": "Inhibition of GST-tagged ERK5 catalytic domain (unknown origin) in presence of ATP"}, "[10]": {"target": "Dual specificity mitogen-activated protein kinase kinase 5 (Homo sapiens, UniProt Q13163)", "assay": "Inhibition of MEK5 (unknown origin) by competition binding assay"}, "[11]": {"target": "T1, Histone-lysine N-methyltransferase SMYD3 (Homo sapiens)", "assay": "Binding affinity to biotinylated SMYD3 (unknown origin) assessed as dissociation rate constant (Koff) using S-adenosyl-l-methionine as substrate by surface plasmon resonance analysis", "in_short": "as §4"}, "[12]": {"target": "Cyclin-dependent kinase 2/cyclin E1 (Homo sapiens, UniProt P24941)", "assay": "Inhibition of CDK2/CyclinE (unknown origin) in presence of ATP", "format": "protein-complex assay"}, "[13]": {"species_on_record": "Homo sapiens", "assay": "Inhibition of GLP (unknown origin)"}, "[14]": {"tested_on": "HGC-27", "assay": "Antiproliferative activity against human HGC-27 cells assessed as inhibition of cell viability measured for 3 to 5 days by alamar blue staining based assay", "format": "functional"}, "[15]": {"tested_on": "MDA-MB-231", "assay": "Antiproliferative activity against human MDA-MB-231 cells assessed as inhibition of cell viability measured for 3 to 5 days by alamar blue staining based assay", "format": "functional"}, "[16]": {"target": "Protein arginine N-methyltransferase 6 (Homo sapiens) (UniProt Q96LA8)", "sequence (Q96LA8 whole entry, looked up)": "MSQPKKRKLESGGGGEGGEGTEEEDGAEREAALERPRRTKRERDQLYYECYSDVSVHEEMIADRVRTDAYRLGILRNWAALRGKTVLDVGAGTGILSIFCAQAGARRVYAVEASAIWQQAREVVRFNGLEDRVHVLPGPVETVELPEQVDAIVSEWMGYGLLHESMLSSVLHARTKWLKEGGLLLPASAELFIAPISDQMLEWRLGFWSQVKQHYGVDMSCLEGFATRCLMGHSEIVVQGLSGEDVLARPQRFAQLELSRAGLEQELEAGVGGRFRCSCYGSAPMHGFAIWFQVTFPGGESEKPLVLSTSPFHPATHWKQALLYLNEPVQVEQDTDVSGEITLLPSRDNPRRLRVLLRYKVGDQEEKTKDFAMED", "assay": "Inhibition of PRMT6 (unknown origin)"}, "[17]": {"target": "T1, Histone-lysine N-methyltransferase SMYD3 (Homo sapiens)", "assay": "Binding affinity to recombinant human SMYD3 expressed in Escherichia coli assessed as fold change at varying MAP3K2 substrate concentration of upto 150 uM with 10 fold Km concentration by scintillation proximity assay", "in_short": "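SPA, 10 nM SMYD3 methylating biotinylated MAP3K2 249–273 peptide with 3H-SAM in 20 mM Tris pH 9, 2.5 mM DTT, 0.01% Triton X-100; 40 min, 23 °C, GuHCl quench.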"}, "[18]": {"target": "DNMT3B-DNMT3L complex (Homo sapiens) (UniProt Q9UBC3+Q9UJW3)", "sequence (Q9UJW3 whole entry, looked up, other chains not shown)": "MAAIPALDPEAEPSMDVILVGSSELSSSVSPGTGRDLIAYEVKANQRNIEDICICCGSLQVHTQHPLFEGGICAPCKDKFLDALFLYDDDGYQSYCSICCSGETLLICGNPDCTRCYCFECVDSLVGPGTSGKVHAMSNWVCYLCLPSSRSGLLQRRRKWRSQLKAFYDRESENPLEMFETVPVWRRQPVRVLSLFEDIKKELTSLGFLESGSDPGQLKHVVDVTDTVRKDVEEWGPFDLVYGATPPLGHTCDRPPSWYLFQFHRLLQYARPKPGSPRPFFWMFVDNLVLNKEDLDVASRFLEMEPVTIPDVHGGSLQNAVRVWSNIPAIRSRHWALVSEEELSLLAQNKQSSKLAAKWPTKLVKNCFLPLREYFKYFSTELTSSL", "assay": "Inhibition of DNMT3B/DNMT3L (unknown origin)", "format": "protein-complex assay"}, "[19]": {"target": "High affinity nerve growth factor receptor (Homo sapiens, UniProt P04629)", "assay": "Inhibition of human TRK-A"}, "[20]": {"target": "Protein arginine N-methyltransferase 5 (Homo sapiens) (UniProt O14744)", "assay": "Inhibition of PRMT5 (unknown origin)"}, "[21]": {"target": "Cyclin-dependent kinase 12 (Homo sapiens, UniProt Q9NYV4)", "assay": "Inhibition of CDK12 (unknown origin) by using c-myc peptide as substrate in presence of ATP"}, "[22]": {"target": "T1, Histone-lysine N-methyltransferase SMYD3 (Homo sapiens)", "assay": "Binding affinity to recombinant human SMYD3 expressed in Escherichia coli assessed as change in gibbs binding free energy by isothermal titration calorimetry", "in_short": "as §1"}, "[23]": {"target": "Serine/threonine-protein kinase TBK1 (Homo sapiens, UniProt Q9UHD2)", "sequence (Q9UHD2 whole entry)": "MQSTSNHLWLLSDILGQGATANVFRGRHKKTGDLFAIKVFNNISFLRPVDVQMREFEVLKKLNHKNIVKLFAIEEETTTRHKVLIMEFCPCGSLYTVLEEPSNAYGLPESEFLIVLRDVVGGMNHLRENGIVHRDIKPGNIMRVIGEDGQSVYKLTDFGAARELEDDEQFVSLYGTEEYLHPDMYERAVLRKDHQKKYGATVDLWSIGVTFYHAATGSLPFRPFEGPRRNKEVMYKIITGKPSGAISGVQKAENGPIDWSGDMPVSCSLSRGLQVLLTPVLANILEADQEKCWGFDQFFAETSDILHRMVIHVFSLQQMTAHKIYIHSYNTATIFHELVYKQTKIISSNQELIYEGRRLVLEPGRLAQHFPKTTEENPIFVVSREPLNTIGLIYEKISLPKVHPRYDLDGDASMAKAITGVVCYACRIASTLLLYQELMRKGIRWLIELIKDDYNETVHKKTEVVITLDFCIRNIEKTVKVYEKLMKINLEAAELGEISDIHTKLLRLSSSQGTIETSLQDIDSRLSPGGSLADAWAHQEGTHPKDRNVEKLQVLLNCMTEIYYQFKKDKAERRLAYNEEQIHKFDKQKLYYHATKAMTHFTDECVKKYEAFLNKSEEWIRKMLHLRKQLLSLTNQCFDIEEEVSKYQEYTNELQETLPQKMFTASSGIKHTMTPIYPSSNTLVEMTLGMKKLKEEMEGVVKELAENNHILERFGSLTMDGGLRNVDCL", "assay": "Inhibition of TBK1 (unknown origin) in presence of ATP by HTRF assay"}, "[24]": {"target": "Histone-lysine N-methyltransferase SETD7 (Homo sapiens) (UniProt Q8WTS6)", "assay": "Inhibition of SETD7 (unknown origin)"}, "[25]": {"assay": "Cytotoxicity against human MCF-10A cells assessed as inhibition of cell viability measured for 3 to 5 days by alamar blue staining based assay", "format": "toxicity"}, "[26]": {"target": "Aurora kinase A (Homo sapiens, UniProt O14965)", "sequence (O14965 whole entry)": "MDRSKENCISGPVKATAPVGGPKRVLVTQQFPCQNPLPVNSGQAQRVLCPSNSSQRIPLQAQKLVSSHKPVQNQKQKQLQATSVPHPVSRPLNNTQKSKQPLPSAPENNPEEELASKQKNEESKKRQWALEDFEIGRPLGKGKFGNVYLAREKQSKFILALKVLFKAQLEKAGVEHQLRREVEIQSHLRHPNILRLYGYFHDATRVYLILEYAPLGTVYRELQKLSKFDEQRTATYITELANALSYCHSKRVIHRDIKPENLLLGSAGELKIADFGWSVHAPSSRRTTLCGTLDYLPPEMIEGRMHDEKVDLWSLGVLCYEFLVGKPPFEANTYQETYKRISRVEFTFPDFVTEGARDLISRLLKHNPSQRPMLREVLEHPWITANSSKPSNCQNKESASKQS", "assay": "Inhibition of Aurora A (unknown origin) by HTRF assay"}, "[27]": {"target": "Histone-lysine N-methyltransferase SUV39H1 (Homo sapiens) (UniProt O43463)", "assay": "Inhibition of SUV39H1 (unknown origin)"}, "[28]": {"target": "DNMT3A2/3L complex (Homo sapiens) (UniProt Q9Y6K1+Q9UJW3)", "sequence (Q9UJW3 whole entry, looked up)": "as the sequence (Q9UJW3 whole entry, looked up, other chains not shown) above", "sequence (Q9Y6K1 whole entry, looked up)": "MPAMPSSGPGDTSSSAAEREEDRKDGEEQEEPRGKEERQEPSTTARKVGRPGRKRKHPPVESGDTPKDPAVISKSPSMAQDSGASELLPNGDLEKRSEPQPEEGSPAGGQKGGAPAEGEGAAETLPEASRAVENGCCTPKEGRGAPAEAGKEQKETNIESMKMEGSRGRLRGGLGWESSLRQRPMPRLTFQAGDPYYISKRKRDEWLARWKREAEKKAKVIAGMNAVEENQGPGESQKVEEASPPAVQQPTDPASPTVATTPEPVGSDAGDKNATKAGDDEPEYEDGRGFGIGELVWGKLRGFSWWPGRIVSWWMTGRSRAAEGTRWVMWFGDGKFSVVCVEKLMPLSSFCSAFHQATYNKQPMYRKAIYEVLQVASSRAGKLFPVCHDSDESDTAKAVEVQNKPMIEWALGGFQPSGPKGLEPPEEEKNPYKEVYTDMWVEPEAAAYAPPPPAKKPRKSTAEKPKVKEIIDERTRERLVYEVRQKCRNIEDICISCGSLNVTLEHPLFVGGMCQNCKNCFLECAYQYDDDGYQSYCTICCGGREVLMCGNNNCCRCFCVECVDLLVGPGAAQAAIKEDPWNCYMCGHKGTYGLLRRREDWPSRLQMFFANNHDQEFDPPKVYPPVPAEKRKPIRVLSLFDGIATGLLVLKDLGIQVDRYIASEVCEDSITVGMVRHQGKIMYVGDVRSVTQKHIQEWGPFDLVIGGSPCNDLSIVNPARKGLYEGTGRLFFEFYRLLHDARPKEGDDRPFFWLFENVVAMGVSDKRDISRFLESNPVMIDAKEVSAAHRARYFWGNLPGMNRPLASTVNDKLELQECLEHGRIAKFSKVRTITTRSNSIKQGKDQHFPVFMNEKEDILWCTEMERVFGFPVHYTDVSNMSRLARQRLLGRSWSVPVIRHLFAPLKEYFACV", "assay": "Inhibition of DNMT3A/DNMT3L (unknown origin)", "format": "protein-complex assay"}, "[29]": {"target": "Glycogen synthase kinase-3 beta (Homo sapiens, UniProt P49841)", "sequence (P49841 whole entry)": "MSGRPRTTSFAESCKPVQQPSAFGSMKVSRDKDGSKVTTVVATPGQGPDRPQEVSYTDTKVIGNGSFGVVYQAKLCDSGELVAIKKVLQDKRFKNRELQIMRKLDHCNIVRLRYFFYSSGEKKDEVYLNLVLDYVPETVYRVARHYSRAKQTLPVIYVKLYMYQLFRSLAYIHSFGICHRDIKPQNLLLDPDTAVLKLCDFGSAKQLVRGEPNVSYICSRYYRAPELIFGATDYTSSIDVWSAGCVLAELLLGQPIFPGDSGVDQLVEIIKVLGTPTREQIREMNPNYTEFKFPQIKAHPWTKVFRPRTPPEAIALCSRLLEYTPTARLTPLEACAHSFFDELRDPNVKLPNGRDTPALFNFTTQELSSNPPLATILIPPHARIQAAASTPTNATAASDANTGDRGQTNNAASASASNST", "assay": "Inhibition of GSK-3-beta (unknown origin) by HTRF assay"}, "[30]": {"target": "Ribosomal protein S6 kinase alpha-6 (Homo sapiens, UniProt Q9UK32)", "assay": "Inhibition of RSK4 (unknown origin)"}},
  "note": "pIC50: −log10 of the molar value. Activity calls are given as the source filed them. The rule behind the calls is not given here.",
  "data": [
    {"smiles": "C[C@H]1CC(=O)Nc2cc(C(=O)NCCC3CC3)ccc2N1C(=O)N1CC2CC2C1", "note": "(stereo not given in full)", "values": [
      {"measurement": "logD", "setting": "[1]", "result": 1.9},
      {"measurement": "deltaH", "setting": "[2]", "result": -4.2, "unit": "kcal/mol"},
      {"measurement": "inhibition", "setting": "[3]", "result": "Dose-Dependent Effect"},
      {"measurement": "pIC50", "setting": "[4]", "result": 6.74},
      {"measurement": "inhibition", "setting": "[5]", "result": "inactive"},
      {"measurement": "inhibition", "setting": "[6]", "result": "inactive"},
      {"measurement": "Ka", "setting": "[7]", "result": "3.1 10^5/M/s"},
      {"measurement": "inhibition", "setting": "[8]", "result": "inactive"},
      {"measurement": "pIC50", "setting": "[9]", "result": "< 4.70"},
      {"measurement": "pIC50", "setting": "[10]", "result": "< 4.70"},
      {"measurement": "Kdiss", "setting": "[11]", "result": "3 10^-2/s"},
      {"measurement": "pIC50", "setting": "[12]", "result": "< 4.70"},
      {"measurement": "inhibition", "setting": "[13]", "result": "inactive"},
      {"measurement": "pIC50", "setting": "[14]", "result": "< 5.00"},
      {"measurement": "pIC50", "setting": "[15]", "result": "< 5.00"},
      {"measurement": "inhibition", "setting": "[16]", "result": "inactive"},
      {"measurement": "fold change (FC)", "setting": "[17]", "result": 4},
      {"measurement": "inhibition", "setting": "[18]", "result": "inactive"},
      {"measurement": "pIC50", "setting": "[19]", "result": "< 4.70"},
      {"measurement": "inhibition", "setting": "[20]", "result": "inactive"},
      {"measurement": "pIC50", "setting": "[21]", "result": "< 4.70"},
      {"measurement": "deltaG", "setting": "[22]", "result": -9.2, "unit": "kcal/mol"},
      {"measurement": "pIC50", "setting": "[23]", "result": "< 4.70"},
      {"measurement": "inhibition", "setting": "[24]", "result": "inactive"},
      {"measurement": "pIC50", "setting": "[25]", "result": "< 5.00"},
      {"measurement": "pIC50", "setting": "[26]", "result": "< 4.70"},
      {"measurement": "inhibition", "setting": "[27]", "result": "inactive"},
      {"measurement": "inhibition", "setting": "[28]", "result": "inactive"},
      {"measurement": "pIC50", "setting": "[29]", "result": "< 4.70"},
      {"measurement": "pIC50", "setting": "[30]", "result": "< 4.70"}
    ]}
  ]
}
